According to ChEMBL document CHEMBL3286300, “Fluorine modulates species selectivity in the triazolopyrimidine class of Plasmodium falciparum dihydroorotate dehydrogenase inhibitors” (J Med Chem, 2014):

Legend:
[1] = molecular target: Dihydroorotate dehydrogenase (quinone), mitochondrial (Mus musculus, UniProt O35435); assay: Inhibition of mouse DHODH (amino acid residues 30 to 396) expressed in Escherichia coli BL21 cells assessed as orotic acid production using dihydroorotate as substrate by DCIP dye-based assay
Sequence of Dihydroorotate dehydrogenase (quinone), mitochondrial (Mus musculus, UniProt O35435) (O35435 whole entry, the tested form may be a part): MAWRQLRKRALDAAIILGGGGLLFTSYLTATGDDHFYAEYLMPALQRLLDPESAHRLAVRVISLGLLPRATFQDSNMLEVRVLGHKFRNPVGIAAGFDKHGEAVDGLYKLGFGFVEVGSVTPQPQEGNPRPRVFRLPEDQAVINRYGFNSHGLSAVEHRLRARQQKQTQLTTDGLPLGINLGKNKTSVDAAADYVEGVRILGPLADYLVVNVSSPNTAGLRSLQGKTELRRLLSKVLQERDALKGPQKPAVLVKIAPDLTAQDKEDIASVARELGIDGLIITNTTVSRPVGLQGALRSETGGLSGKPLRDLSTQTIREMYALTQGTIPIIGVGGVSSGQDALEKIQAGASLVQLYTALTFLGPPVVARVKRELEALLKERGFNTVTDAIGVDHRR
In short: (§1)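 Assay buffer 100 mM Hepes pH 8.0, 150 mM NaCl, 10% glycerol, 0.1% Triton, with 0.2 mM DHO, 0.02 mM CoQD and 0.12 mM DCIP. DCIP reduction read at 600 nm, 25 °C, started with 2–10 nM enzyme. Inhibitor 0.01–100 μM in 3-fold steps, triplicate. IC50 from a three-parameter fit of vi/vo.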

[2] = Inhibition of dog DHODH (amino acid residues 48 to 414) expressed in Escherichia coli BL21 cells assessed as orotic acid production using dihydroorotate as substrate by DCIP dye-based assay; design: species or system Canis lupus familiaris; in short: as §1
[3] = molecular target: T1, Dihydroorotate dehydrogenase (quinone), mitochondrial (Homo sapiens, UniProt Q02127); assay: Inhibition of C-terminal His6-tagged human DHODH (amino acid residues 30 to 396) expressed in Escherichia coli BL21 cells assessed as orotic acid production using dihydroorotate as substrate by DCIP dye-based assay; in short: as §1
T1 sequence (Q02127 whole entry, the tested form may be a part): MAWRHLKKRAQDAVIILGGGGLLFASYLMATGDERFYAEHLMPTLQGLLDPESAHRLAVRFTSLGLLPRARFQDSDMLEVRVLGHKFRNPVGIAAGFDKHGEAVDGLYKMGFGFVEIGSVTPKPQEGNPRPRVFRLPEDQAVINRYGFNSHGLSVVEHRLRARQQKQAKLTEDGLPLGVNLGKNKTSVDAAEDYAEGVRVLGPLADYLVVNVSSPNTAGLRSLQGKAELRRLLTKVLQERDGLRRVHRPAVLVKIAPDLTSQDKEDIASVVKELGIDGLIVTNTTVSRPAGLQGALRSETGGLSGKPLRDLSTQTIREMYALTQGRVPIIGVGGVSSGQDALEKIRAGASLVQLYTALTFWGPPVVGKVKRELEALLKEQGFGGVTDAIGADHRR

[4] = system: BL21; assay: Selectivity ratio of IC50 for C-terminal His6-tagged human DHODH (amino acid residues 30 to 396) expressed in Escherichia coli BL21 cells to IC50 for N-terminal His6-tagged recombinant Plasmodium falciparum DHODH (amino acid residues 158 to 569) expressed in Escherichia coli BL21 cells
[5] = molecular target: T2, Dihydroorotate dehydrogenase (quinone), mitochondrial (Rattus norvegicus, UniProt Q63707); assay: Inhibition of rat DHODH (amino acid residues 30 to 396) expressed in Escherichia coli BL21 cells assessed as orotic acid production using dihydroorotate as substrate by DCIP dye-based assay; in short: as §1
T2 sequence (Q63707 whole entry, the tested form may be a part): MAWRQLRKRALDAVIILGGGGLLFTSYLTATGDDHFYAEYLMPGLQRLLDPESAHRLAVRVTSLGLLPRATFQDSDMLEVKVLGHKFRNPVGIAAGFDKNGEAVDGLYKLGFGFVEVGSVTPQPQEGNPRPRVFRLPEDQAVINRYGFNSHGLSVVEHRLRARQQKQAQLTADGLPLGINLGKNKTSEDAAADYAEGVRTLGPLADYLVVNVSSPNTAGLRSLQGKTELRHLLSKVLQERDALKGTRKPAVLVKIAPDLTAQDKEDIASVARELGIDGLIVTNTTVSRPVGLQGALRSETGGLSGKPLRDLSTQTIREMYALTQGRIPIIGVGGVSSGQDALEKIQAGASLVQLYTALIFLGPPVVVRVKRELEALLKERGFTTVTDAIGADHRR

[6] = system: Plasmodium falciparum; assay: Antimalarial activity against Plasmodium falciparum 3D7 infected in RBC after 72 hrs by SYBR green dye based flow cytometry; assay type: functional, organism-based; conditions: 3D7, 72 h
[7] = molecular target: T1, Dihydroorotate dehydrogenase (quinone), mitochondrial; assay: Inhibition of C-terminal His6-tagged human DHODH (amino acid residues 33 to 396) expressed in Escherichia coli BL21 cells assessed as orotic acid production using dihydroorotate as substrate by direct assay in presence of oxygen depleting system
[8] = system: BL21; assay: Ratio of IC50 for C-terminal His6-tagged human DHODH (amino acid residues 30 to 396) L46A mutant expressed in Escherichia coli BL21 cells to IC50 for C-terminal His6-tagged wild type human DHODH (amino acid residues 30 to 396) expressed in Escherichia coli BL21 cells
[9] = molecular target: T3, Dihydroorotate dehydrogenase (Plasmodium falciparum, UniProt Q54A96); assay: Inhibition of N-terminal His6-tagged recombinant Plasmodium falciparum DHODH (amino acid residues 158 to 569) expressed in Escherichia coli BL21 cells assessed as orotic acid production using dihydroorotate as substrate by DCIP dye-based assay
T3 sequence (Q54A96 whole entry): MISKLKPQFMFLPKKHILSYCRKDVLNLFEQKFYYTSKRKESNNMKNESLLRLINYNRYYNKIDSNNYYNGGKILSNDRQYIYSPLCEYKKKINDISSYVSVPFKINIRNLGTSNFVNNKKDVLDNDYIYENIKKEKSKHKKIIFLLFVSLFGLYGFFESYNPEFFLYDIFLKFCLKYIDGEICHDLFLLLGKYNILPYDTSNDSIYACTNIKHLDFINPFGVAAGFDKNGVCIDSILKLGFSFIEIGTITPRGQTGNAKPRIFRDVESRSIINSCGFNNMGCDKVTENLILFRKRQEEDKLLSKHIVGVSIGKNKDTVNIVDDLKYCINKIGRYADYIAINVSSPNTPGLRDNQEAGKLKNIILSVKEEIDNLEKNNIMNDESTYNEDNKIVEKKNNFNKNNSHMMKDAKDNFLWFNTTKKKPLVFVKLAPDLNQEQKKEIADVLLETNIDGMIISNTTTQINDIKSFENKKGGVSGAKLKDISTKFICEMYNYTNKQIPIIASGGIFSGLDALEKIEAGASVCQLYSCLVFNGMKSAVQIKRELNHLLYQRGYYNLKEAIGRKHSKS
In short: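 The assay buffer was 100 mM Hepes pH 8.0, 150 mM NaCl, 10% glycerol, 0.1% Triton, with 0.2 mM DHO, 0.02 mM CoQD and 0.12 mM DCIP. Runs started with 2–10 nM enzyme at 25 °C, reading A600 initial rates. Inhibitor was 0.01–100 μM in 3-fold steps, in triplicate. IC50 came from a three-parameter log[I]-response fit.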

[10] = Partition coefficient, log D of the compound at pH 7.4 by chromatography; assay type: physicochemical; conditions: octanol/water
In short: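 LogD at pH 7.4 estimated from chromatographic retention, compared against standards of known partition coefficient.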

[11] = system: BL21; assay: Ratio of IC50 for C-terminal His6-tagged human DHODH (amino acid residues 30 to 396) L359A mutant expressed in Escherichia coli BL21 cells to IC50 for C-terminal His6-tagged wild type human DHODH (amino acid residues 30 to 396) expressed in Escherichia coli BL21 cells
[12] = Inhibition of C-terminal His6-tagged human DHODH (amino acid residues 30 to 396) R136A mutant expressed in Escherichia coli BL21 cells assessed as orotic acid production using dihydroorotate as substrate by direct assay in presence of oxygen depleting system
[13] = Inhibition of C-terminal His6-tagged human DHODH (amino acid residues 30 to 396) L359A mutant expressed in Escherichia coli BL21 cells assessed as orotic acid production using dihydroorotate as substrate by direct assay in presence of oxygen depleting system
[14] = Inhibition of C-terminal His6-tagged human DHODH (amino acid residues 30 to 396) H56A mutant expressed in Escherichia coli BL21 cells assessed as orotic acid production using dihydroorotate as substrate by direct assay in presence of oxygen depleting system
[15] = system: BL21; assay: Ratio of IC50 for C-terminal His6-tagged human DHODH (amino acid residues 30 to 396) R136A mutant expressed in Escherichia coli BL21 cells to IC50 for C-terminal His6-tagged wild type human DHODH (amino acid residues 30 to 396) expressed in Escherichia coli BL21 cells
[16] = Inhibition of C-terminal His6-tagged human DHODH (amino acid residues 30 to 396) L46A mutant expressed in Escherichia coli BL21 cells assessed as orotic acid production using dihydroorotate as substrate by direct assay in presence of oxygen depleting system
[17] = molecular target: T2, Dihydroorotate dehydrogenase (quinone), mitochondrial; assay: Binding affinity to rat DHODH by isothermal titration calorimetry
In short: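 Run at 30 °C in 10 mM Hepes pH 7.8, 20 mM NaCl, 5% glycerol, 1 mM LDAO, 0.2% DMSO. Rat DHODH (5–8 μM) in the cell, titrated with 50 μM inhibitor. Triplicate runs, analysed with NITPIC and SEDPHAT.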

[18] = molecular target: T3, Dihydroorotate dehydrogenase; assay: Binding affinity to Plasmodium falciparum DHODH by isothermal titration calorimetry
In short: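 ITC at 30 °C in 10 mM Hepes pH 7.8, 20 mM NaCl, 5% glycerol, 1 mM LDAO, 0.2% DMSO. PfDHODH (5–10 μM) in the cell was titrated with 50 μM inhibitor. Triplicate runs.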

| SMILES | IC50 [1] | IC50 [2] | IC50 [3] | Ratio IC50 [4] | IC50 [5] | IC50 [6] | IC50 [7] | Ratio IC50 [8] | IC50 [9] | logD [10] | Ratio IC50 [11] | IC50 [12] | IC50 [13] | IC50 [14] | Ratio IC50 [15] | IC50 [16] | Kd [17] | Kd [18] |
| --- | --- | --- | --- | --- | --- | --- | --- | --- | --- | --- | --- | --- | --- | --- | --- | --- | --- | --- |
| Cc1cc(Nc2cc(F)c(C(F)(F)F)c(F)c2)n2ncnc2n1 | > 30000 nM | > 100000 nM | > 100000 nM | > 769 | 37000 nM |  |  |  |  |  |  |  |  |  |  |  |  |  |
| Cc1cc(Nc2ccc(C(F)(F)F)cc2)n2nc(C(F)(F)F)nc2n1 | 9700 nM | 86000 nM | > 100000 nM |  | 3500 nM | 6.3 nM |  |  |  |  |  |  |  |  |  |  |  |  |
| Cc1cc(Nc2cc(F)c(C(F)(F)F)c(F)c2)n2nc(C(C)(F)F)nc2n1 | 180 nM | 700 nM | 2100 nM | 100 | 130 nM | 12 nM | 2700 nM | 50 | 20 nM | 4.46 | > 50 | > 100000 nM | > 100000 nM | 5300 nM | 50 | > 100000 nM | 48 nM | 5.1 nM |
| Cc1cc(Nc2ccc(C(F)(F)F)cc2)n2ncnc2n1 | > 100000 nM | > 100000 nM |  |  |  |  |  |  |  | 3.55 |  |  |  |  |  |  |  |  |
| Cc1cc(Nc2ccc(C(F)(F)F)cc2)n2nc(C(C)(F)F)nc2n1 |  | > 100000 nM | > 100000 nM |  |  | 3.6 nM | > 100000 nM |  | 46 nM | 4.05 |  | > 100000 nM | > 100000 nM | > 100000 nM |  | > 100000 nM |  | 27 nM |
| Cc1cc(Nc2cc(F)c(C(F)(F)F)c(F)c2)n2nc(C(F)(F)F)nc2n1 | 88 nM | 320 nM | 1600 nM |  | 49 nM | 1.8 nM | 2100 nM | 50 | 22 nM | 5.01 | 10 | > 100000 nM | 35000 nM | 900 nM | 50 | > 100000 nM |  | 9.6 nM |
| Cc1cc(Nc2ccc(C(F)(F)F)c(F)c2)n2nc(C(C)(F)F)nc2n1 | 1600 nM | 7200 nM | 17000 nM |  | 800 nM | 3.9 nM | 45000 nM |  | 35 nM | 4.25 |  | > 100000 nM | > 100000 nM | 67000 nM |  | > 100000 nM |  | 9.8 nM |
